Calls of active or inactive are those of the source. The calls are words filed in the database; no cut-off is given here.
Tests used:
[1] = tested on: Bromus diandrus var. rigidus; experiment: Herbicidal activity against ALS-inhibiting herbicide-resistant two-leaf stage Bromus diandrus var. rigidus biotype R3 seedlings exposed to compound spraying measured 28 days after compound spraying; format: functional
Method in brief: (§1)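 Seedlings germinated on 1% water agar (7–10 days, ambient) were sprayed at the 2–3-leaf stage with a sulfonylurea at 1.875–240 g ha−1, with no malathion. Percent survival was scored with three replicate treatments. LD50 came from non-linear regression, and R/S is the ratio of resistant to susceptible LD50.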

[2] = tested on: Bromus diandrus var. rigidus; experiment: Herbicidal activity against ALS-inhibiting herbicide-resistant two-leaf stage Bromus diandrus var. rigidus biotype R6 seedlings exposed to compound spraying measured 28 days after compound spraying; format: functional; method in brief: as §1
[3] = tested on: Bromus diandrus var. rigidus; experiment: Herbicidal activity against ALS-inhibiting herbicide-resistant two-leaf stage Bromus diandrus var. rigidus biotype R2 seedlings exposed to compound spraying measured 28 days after compound spraying; format: functional; method in brief: as §1
[4] = tested on: Bromus diandrus var. rigidus; experiment: Resistance index, ratio of LD50 for ALS-inhibiting herbicide-resistant two-leaf stage Bromus diandrus var. rigidus biotype R4 to ALS-inhibiting herbicide-susceptible two-leaf stage Bromus diandrus var. rigidus; format: functional; method in brief: as §1
[5] = tested on: Bromus diandrus var. rigidus; experiment: Herbicidal activity against ALS-inhibiting herbicide-resistant two-leaf stage Bromus diandrus var. rigidus biotype R4 seedlings exposed to compound spraying measured 28 days after compound spraying; format: functional; method in brief: as §1
[6] = tested on: Bromus diandrus var. rigidus; experiment: Herbicidal activity against ALS-inhibiting herbicide-resistant two-leaf stage Bromus diandrus var. rigidus biotype R1 seedlings exposed to compound spraying measured 28 days after compound spraying; format: functional; method in brief: as §1
[7] = tested on: Bromus diandrus var. rigidus; experiment: Resistance index, ratio of LD50 for ALS-inhibiting herbicide-resistant two-leaf stage Bromus diandrus var. rigidus biotype R5 to ALS-inhibiting herbicide-susceptible two-leaf stage Bromus diandrus var. rigidus; format: functional; method in brief: as §1
[8] = tested on: Bromus diandrus var. rigidus; experiment: Herbicidal activity against ALS-inhibiting herbicide-susceptible two-leaf stage Bromus diandrus var. rigidus seedlings exposed to compound spraying measured 28 days after compound spraying; format: functional; method in brief: as §1
[9] = tested on: Bromus diandrus var. rigidus; experiment: Resistance index, ratio of LD50 for ALS-inhibiting herbicide-resistant two-leaf stage Bromus diandrus var. rigidus biotype R3 to ALS-inhibiting herbicide-susceptible two-leaf stage Bromus diandrus var. rigidus; format: functional; method in brief: as §1
[10] = tested on: Bromus diandrus var. rigidus; experiment: Resistance index, ratio of LD50 for ALS-inhibiting herbicide-resistant two-leaf stage Bromus diandrus var. rigidus biotype R1 to ALS-inhibiting herbicide-susceptible two-leaf stage Bromus diandrus var. rigidus; format: functional; method in brief: as §1
[11] = tested on: Bromus diandrus var. rigidus; experiment: Resistance index, ratio of LD50 for ALS-inhibiting herbicide-resistant two-leaf stage Bromus diandrus var. rigidus biotype R6 to ALS-inhibiting herbicide-susceptible two-leaf stage Bromus diandrus var. rigidus; format: functional; method in brief: as §1
[12] = tested on: Bromus diandrus var. rigidus; experiment: Resistance index, ratio of LD50 for ALS-inhibiting herbicide-resistant two-leaf stage Bromus diandrus var. rigidus biotype R2 to ALS-inhibiting herbicide-susceptible two-leaf stage Bromus diandrus var. rigidus; format: functional; method in brief: as §1
[13] = tested on: Bromus diandrus var. rigidus; experiment: Herbicidal activity against ALS-inhibiting herbicide-resistant two-leaf stage Bromus diandrus var. rigidus biotype R5 seedlings exposed to compound spraying measured 28 days after compound spraying; format: functional; method in brief: as §1
[14] = tested on: Bromus diandrus var. rigidus; experiment: (§2) Resistance index, ratio of LD50 for ALS-inhibiting herbicide-resistant two-leaf stage Bromus diandrus var. rigidus biotype R4 in absence of 1000 g/ha cytochrome P450 inhibitor malathion to LD50 for ALS-inhibiting herbicide-susceptible two-leaf stage Bromus diandrus var. rigidus in absence of 1000 g/ha cytochrome P450 inhibitor malathion; format: functional
Method in brief: (§3)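 Seeds were germinated on 1% water agar for 7–10 days at ambient conditions, then sprayed at the 2–3-leaf stage. Malathion at 1000 g ha−1 was sprayed 30 min before the herbicide, or omitted. Herbicide doses were 18.75–600 g ha−1. Survival and dried above-ground biomass were assessed 21 days after treatment, with two replicates. LD50 came from non-linear regression, and R/S is the ratio of resistant to susceptible LD50.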

[15] = tested on: Bromus diandrus var. rigidus; experiment: Herbicidal activity against ALS-inhibiting herbicide-resistant two-leaf stage Bromus diandrus var. rigidus biotype R5 seedlings exposed to compound spraying in presence of 1000 g/ha cytochrome P450 inhibitor malathion measured […]; format: functional; method in brief: as §3
[16] = tested on: Bromus diandrus var. rigidus; experiment: Herbicidal activity against ALS-inhibiting herbicide-resistant two-leaf stage Bromus diandrus var. rigidus biotype R6 seedlings assessed as reduction in above-ground biomass exposed to compound spraying in presence of 1000 g/ha cytochrome P450 inhibitor malathion measured […]; format: functional, organism-based; method in brief: as §3
[17] = tested on: Bromus diandrus var. rigidus; experiment: as §2, with “R6” for “R4”, “presence” for “absence”; format: functional; method in brief: as §3
[18] = tested on: Bromus diandrus var. rigidus; experiment: Herbicidal activity against ALS-inhibiting herbicide-resistant two-leaf stage Bromus diandrus var. rigidus biotype R2 seedlings assessed as reduction in above-ground biomass exposed to compound spraying in presence of 1000 g/ha cytochrome P450 inhibitor malathion measured […]; format: functional, organism-based; method in brief: as §3
[19] = tested on: Bromus diandrus var. rigidus; experiment: Herbicidal activity against ALS-inhibiting herbicide-resistant two-leaf stage Bromus diandrus var. rigidus biotype R2 seedlings exposed to compound spraying in presence of 1000 g/ha cytochrome P450 inhibitor malathion measured […]; format: functional; method in brief: as §3
[20] = tested on: Bromus diandrus var. rigidus; experiment: Herbicidal activity against ALS-inhibiting herbicide-resistant two-leaf stage Bromus diandrus var. rigidus biotype R6 seedlings exposed to compound spraying in presence of 1000 g/ha cytochrome P450 inhibitor malathion measured […]; format: functional; method in brief: as §3
[21] = tested on: Bromus diandrus var. rigidus; experiment: as §2, with “presence” for “absence”; format: functional; method in brief: as §3
[22] = tested on: Bromus diandrus var. rigidus; experiment: Herbicidal activity against ALS-inhibiting herbicide-resistant two-leaf stage Bromus diandrus var. rigidus biotype R6 seedlings exposed to compound spraying in absence of 1000 g/ha cytochrome P450 inhibitor malathion measured […]; format: functional; method in brief: as §3
[23] = tested on: Bromus diandrus var. rigidus; experiment: as §2, with “R1” for “R4”, “presence” for “absence”; format: functional; method in brief: as §3
[24] = tested on: Bromus diandrus var. rigidus; experiment: Herbicidal activity against ALS-inhibiting herbicide-susceptible two-leaf stage Bromus diandrus var. rigidus seedlings exposed to compound spraying in presence of 1000 g/ha cytochrome P450 inhibitor malathion measured […]; format: functional; method in brief: as §3
[25] = tested on: Bromus diandrus var. rigidus; experiment: Herbicidal activity against ALS-inhibiting herbicide-resistant two-leaf stage Bromus diandrus var. rigidus biotype R3 seedlings exposed to compound spraying in presence of 1000 g/ha cytochrome P450 inhibitor malathion measured […]; format: functional; method in brief: as §3
[26] = tested on: Bromus diandrus var. rigidus; experiment: as §2, with “R5” for “R4”, “presence” for “absence”; format: functional; method in brief: as §3
[27] = tested on: Bromus diandrus var. rigidus; experiment: Herbicidal activity against ALS-inhibiting herbicide-resistant two-leaf stage Bromus diandrus var. rigidus biotype R4 seedlings assessed as reduction in above-ground biomass exposed to compound spraying in presence of 1000 g/ha cytochrome P450 inhibitor malathion measured […]; format: functional, organism-based; method in brief: as §3
[28] = tested on: Bromus diandrus var. rigidus; experiment: Herbicidal activity against ALS-inhibiting herbicide-resistant two-leaf stage Bromus diandrus var. rigidus biotype R4 seedlings exposed to compound spraying in absence of 1000 g/ha cytochrome P450 inhibitor malathion measured […]; format: functional; method in brief: as §3
[29] = tested on: Bromus diandrus var. rigidus; experiment: Herbicidal activity against ALS-inhibiting herbicide-resistant two-leaf stage Bromus diandrus var. rigidus biotype R3 seedlings exposed to compound spraying in absence of 1000 g/ha cytochrome P450 inhibitor malathion measured […]; format: functional; method in brief: as §3
[30] = tested on: Bromus diandrus var. rigidus; experiment: as §2, with “R3” for “R4”, “presence” for “absence”; format: functional; method in brief: as §3
[31] = tested on: Bromus diandrus var. rigidus; experiment: Herbicidal activity against ALS-inhibiting herbicide-resistant two-leaf stage Bromus diandrus var. rigidus biotype R3 seedlings assessed as reduction in above-ground biomass exposed to compound spraying in presence of 1000 g/ha cytochrome P450 inhibitor malathion measured […]; format: functional, organism-based; method in brief: as §3
[32] = tested on: Bromus diandrus var. rigidus; experiment: Herbicidal activity against ALS-inhibiting herbicide-resistant two-leaf stage Bromus diandrus var. rigidus biotype R4 seedlings exposed to compound spraying in presence of 1000 g/ha cytochrome P450 inhibitor malathion measured […] after compound spraying; format: functional; method in brief: as §3
[33] = tested on: Bromus diandrus var. rigidus; experiment: as §2, with “R6” for “R4”; format: functional; method in brief: as §3
[34] = tested on: Bromus diandrus var. rigidus; experiment: as §2, with “R2” for “R4”, “presence” for “absence”; format: functional; method in brief: as §3
[35] = tested on: Bromus diandrus var. rigidus; experiment: as §2, with “R5” for “R4”; format: functional; method in brief: as §3
[36] = tested on: Bromus diandrus var. rigidus; experiment: Herbicidal activity against ALS-inhibiting herbicide-resistant two-leaf stage Bromus diandrus var. rigidus biotype R1 seedlings exposed to compound spraying in presence of 1000 g/ha cytochrome P450 inhibitor malathion measured […]; format: functional; method in brief: as §3
[37] = tested on: Bromus diandrus var. rigidus; experiment: Herbicidal activity against ALS-inhibiting herbicide-susceptible two-leaf stage Bromus diandrus var. rigidus seedlings exposed to compound spraying in absence of 1000 g/ha cytochrome P450 inhibitor malathion measured […] after compound spraying; format: functional; method in brief: as §3
[38] = tested on: Bromus diandrus var. rigidus; experiment: Herbicidal activity against ALS-inhibiting herbicide-resistant two-leaf stage Bromus diandrus var. rigidus biotype R1 seedlings exposed to compound spraying in absence of 1000 g/ha cytochrome P450 inhibitor malathion measured […]; format: functional; method in brief: as §3
[39] = tested on: Bromus diandrus var. rigidus; experiment: as §2, with “R3” for “R4”; format: functional; method in brief: as §3
[40] = tested on: Bromus diandrus var. rigidus; experiment: Herbicidal activity against ALS-inhibiting herbicide-resistant two-leaf stage Bromus diandrus var. rigidus biotype R5 seedlings exposed to compound spraying in absence of 1000 g/ha cytochrome P450 inhibitor malathion measured […]; format: functional; method in brief: as §3
[41] = tested on: Bromus diandrus var. rigidus; experiment: as §2, with “R1” for “R4”; format: functional; method in brief: as §3
[42] = tested on: Bromus diandrus var. rigidus; experiment: as §2, with “R2” for “R4”; format: functional; method in brief: as §3
[43] = tested on: Bromus diandrus var. rigidus; experiment: Herbicidal activity against ALS-inhibiting herbicide-resistant two-leaf stage Bromus diandrus var. rigidus biotype R2 seedlings exposed to compound spraying in absence of 1000 g/ha cytochrome P450 inhibitor malathion measured […] after compound spraying; format: functional; method in brief: as §3
[44] = tested on: Bromus diandrus var. rigidus; experiment: Herbicidal activity against ALS-inhibiting herbicide-resistant two-leaf stage Bromus diandrus var. rigidus biotype R1 seedlings assessed as reduction in above-ground biomass exposed to compound spraying in presence of 1000 g/ha cytochrome P450 inhibitor malathion measured […]; format: functional, organism-based; method in brief: as §3
[45] = tested on: Bromus diandrus var. rigidus; experiment: Herbicidal activity against ALS-inhibiting herbicide-resistant two-leaf stage Bromus diandrus var. rigidus biotype R5 seedlings assessed as reduction in above-ground biomass exposed to compound spraying in presence of 1000 g/ha cytochrome P450 inhibitor malathion measured […]; format: functional, organism-based; method in brief: as §3

Cc1cc(C)nc(NC(=O)NS(=O)(=O)c2ccccc2C(=O)O)n1 [SULFOMETURON]
LD50 [1]: 31 g/ha | LD50 [2]: 41 g/ha | LD50 [3]: 33 g/ha | Ratio [4]: 3 | LD50 [5]: 30 g/ha | LD50 [6]: 30 g/ha | Ratio [7]: 3.8 | LD50 [8]: 10 g/ha | Ratio [9]: 3.1 | Ratio [10]: 3 | Ratio [11]: 4.1 | Ratio [12]: 3.3 | LD50 [13]: 38 g/ha

CCS(=O)(=O)c1nc2ccccn2c1S(=O)(=O)NC(=O)Nc1nc(OC)cc(OC)n1 [SULFOSULFURON]
Ratio [14]: 11.3 | LD50 [15]: 12 g/ha | Activity [16]: Active | Ratio [17]: 1.8 | Activity [18]: Active | LD50 [19]: 10 g/ha | LD50 [20]: 11 g/ha | Ratio [21]: 2.1 | LD50 [22]: 127 g/ha | Ratio [23]: 2.6 | LD50 [24]: 6 g/ha | LD50 [25]: 16 g/ha | Ratio [26]: 2 | Activity [27]: Active | LD50 [28]: 239 g/ha | LD50 [29]: 173 g/ha | Ratio [30]: 2.6 | Activity [31]: Active | LD50 [32]: 13 g/ha | Ratio [33]: 6 | Ratio [34]: 1.6 | Ratio [35]: 6.6 | LD50 [36]: 16 g/ha | LD50 [37]: 21 g/ha | LD50 [38]: 183 g/ha | Ratio [39]: 8.2 | LD50 [40]: 140 g/ha | Ratio [41]: 8.7 | Ratio [42]: 7.9 | LD50 [43]: 166 g/ha | Activity [44]: Active | Activity [45]: Active

From ChEMBL document CHEMBL3044625, “Non-target-site-based resistance to ALS-inhibiting herbicides in six Bromus rigidus populations from Western Australian cropping fields” (Pest Manag Sci, 2012)
